Compounds with a hit are over-represented: about 2.3% of the library has one in this group of screens.
TRPC4 act: TRPC4 (mouse) channel activation; Q9QUQ5; HEK293 TRPC4beta/mu-opioid, Fluo4 calcium fluorescence; stronger effect = higher value; B-score at 10 µM; 0.49% of 310,000 active;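 active = B-score above 5 SD of library B-scores, and initial fluorescence ratio not above library mean plus 5 SD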;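 also: positive B-score marks a calcium rise read as TRPC4 activation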
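Test system: HEK293 cells stably co-expressing mouse TRPC4beta and mu-opioid receptor | Schedule: Fluo4 dye loading 45 min at room temperature, 110 s recording | Measured by: Kinetic Fluo4 calcium fluorescence, 5 s baseline at 1 Hz | Evaluation: B score of integrated ratio | Controls: Buffer (low) and maximal DAMGO (high)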
TRPC6 inh: blocks the mouse TRPC6 cation channel | HEK293-TRPC6, membrane potential dye, ACh-evoked depolarization; stronger effect = lower value | B-score at 10 µM | 1.1% of 310,000 active | AID 2553;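 active = B-score under library mean minus 3 SD, initial fluorescence not abnormally high, positive integrated signal ratio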;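 also: B-score derived from integrated fluorescence ratio over the kinetic read; more negative B-score means stronger inhibition of depolarization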
TRPC4 block: blocks the mouse TRPC4 cation channel. HEK293 TRPC4beta/mu-opioid, DAMGO-evoked Fluo4 calcium flux; stronger effect = lower value. B-score at 10 µM. 0.39% of 300,000 active. AID 2247;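 active = B-score over 3 SD under the library average, no early fluorescence shift, positive overall ratio signal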
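Assay system: HEK293 cells with stable TRPC4beta plus mu-opioid receptor expression; Probe or stimulus: DAMGO in two steps, submaximal then maximal; Dosing: single-point compound dosing; Measured by: Fluo4 calcium-dye fluorescence, kinetic read; Read-out basis: B score from integrated Fluo4 fluorescence ratio.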
TRPC6 act: activates the mouse TRPC6 cation channel. Q61143. HEK293-TRPC6 membrane potential dye fluorescence; stronger effect = higher value. B-score at 10 µM. 0.13% of 310,000 active;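 active = B-score of the integrated fluorescence ratio above library mean plus 3 SD, and starting fluorescence ratio within library mean plus 5 SD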;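 also: higher score means more depolarization so channel activation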
TRPC4 PAM: TRPC4 (mouse) allosteric potentiation. AID 2227. HEK293 TRPC4beta/mu-opioid, DAMGO EC20, Fluo-4 Ca2+ flux; stronger effect = higher value. 0.42% of 310,000 active. Q9QUQ5. B-score at 10 µM;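 active = B-score of calcium response area above 5 SD of library B-scores, with initial fluorescence ratio within 5 SD of library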
A number is an active result; - = inactive.

SMILES	TRPC4 act	TRPC6 inh	TRPC4 block	TRPC6 act	TRPC4 PAM
O=C(N/N=C\c1ccc(Cl)s1)C1COc2ccccc2O1 (centres undefined)	70	-	-	-	-
NC(=O)c1nsc(C(=O)N(Cc2ccco2)C(C(=O)NCc2ccc(F)cc2)c2ccc(O)cc2)c1N (centres undefined)	-	-	-6	-	-
Cc1cccc(C(=O)NC(=S)NNC(=O)COc2c(C)cccc2C)c1	102	-	-	-	-
CCN(CC)CCSc1nc(O)c(C(C)C)c(=O)[nH]1	80	-	-	-	12
COc1ccccc1N1CCN(C(=O)c2cc(-c3ccccc3)on2)CC1	-	-	-	-	-
Cn1nnnc1SCCNCc1ccccc1OCc1ccc(Cl)cc1	-	-	-7	-	-
COc1ccc(NC(=O)Nc2ccc(C(C)C)cc2)cc1	-	-	-6	-	-
CCOCc1cn(CC(=O)c2ccc([N+](=O)[O-])cc2)c(C)nc1=N	-	-	-	-	-
COC(=O)c1ccccc1NC(=O)CCC(=O)N1CC(C)Oc2ccc(C)cc21 (centres undefined)	-	-	-8	-	-
CCN(CC)CCCN(Cc1cc2cc3c(cc2[nH]c1=O)OCO3)C(=S)NCc1ccco1	-	-	-	-	-
COc1ccc(-n2cc(CNCCc3ncc(C)[nH]3)c(-c3ccccc3Cl)n2)cc1	148	-	-	-	-
CCCC(=O)c1ccc(N2CCN(C(=O)c3ccccc3Br)CC2)c(F)c1	-	-	-	-	11
CC(C)c1c(O)nc(SCCN2CCOCC2)[nH]c1=O	-	-	-	-	-
O=C(O)c1cn(Cc2ccccn2)c(=O)c2ccccc12	-	-	-	-	-
O=S(=O)(c1ccc(F)cc1)N1CCN(CCc2ccccc2)CC1	-	-	-	-	-
Cc1ccccc1CS(=O)(=O)Cc1ccc(C(=O)NC2CCCCC2)o1	-	-	-	-	-
Fc1ccc(-n2cc(CNCCc3ccccn3)c(-c3ccccc3Cl)n2)cc1	253	-	-	-	-
c1ccc2c(N3CCCCCC3)nc(-c3ccncc3)nc2c1	-	-	-	-	-
CC(=O)Nc1ccc(NC(=O)C(C)Sc2n[nH]c(=O)n2Cc2ccccc2)cc1 (centres undefined)	-	-	-	-	-
NC(=O)Cn1nc([N+](=O)[O-])nc1Oc1ccccc1F	-	-	-	-	-
CCN1C(=O)CSC1=Nc1ccc(Cl)c(Cl)c1	-	-	-6	-	-
CCOc1cc(N2CCOCC2)c(OCC)cc1NC(=O)CN1CCc2ccccc2C1	-	-	-	-	12
Cc1ccccc1C1c2[nH]c3ccccc3c2CCN1Cc1cccn1-c1ncccn1 (centres undefined)	-	-	-	-	-
CCCCN(CCCC)/C(N)=N/c1nc(C)cc(C)n1	-	-	-7	-	-
CCCCN(C)CCC(=O)Nc1ccc2c(c1)CCC2	63	-	-	-	-
SMILES	TRPC4 act	TRPC6 inh	TRPC4 block	TRPC6 act	TRPC4 PAM
Cc1cccc(/C=N/NC(=O)c2cccc(Cl)c2)n1	-	-	-	-	21
O=C(CCn1c(=S)oc2ccccc21)Nc1cccc(O)c1	-	-	-	-	-
CC(C)CN(C(=O)C1CSC2(C)CCC(=O)N12)c1c(N)n(Cc2ccccc2)c(=O)[nH]c1=O (centres undefined)	-	-	-	-	-
CCOC(=O)N1CCC(NC(=O)CSCc2nc(-c3ccc(OCC)cc3)oc2C)CC1	-	-	-	-	-
NNc1nc(-c2ccccc2Cl)nc2sc3c(c12)CCCC3	-	-	-	-	12
Clc1ccc(OCCn2ccnc2)c2ccccc12	53	-	-	-	-
CCOC(=O)C(NC(=O)CC)(N1CCc2ccccc2C1)C(F)(F)F (centres undefined)	-	-	-	-	-
O=C(c1c(F)cccc1F)N(C1CCCCC1)C1CCCCC1	-	-	-	-	-
NS(=O)(=O)c1ccc(NC(=O)C(Sc2ccccc2)c2ccccc2)cc1 (centres undefined)	-	-	-	-	-
CCC(C(=O)NC1CCCCC1)n1c(SCc2cccc(C)c2)nc2ccncc21 (centres undefined)	-	-	-	-	-
CCOc1ccc(CCNC(=O)COC(=O)COc2ccc(Br)cc2)cc1OCC	-	-	-	-	-
COC(=O)C1=C(C)N(Cc2ccccc2)C(=NCc2ccccc2)N[C@H]1c1cccc(F)c1	-	-	-	-	-
COc1ccc(/C=N/Nc2nc3ccccc3s2)cc1O	-	-	-	-	16
COCCCNC(=O)COc1cc2c(c3oc(=O)c(C)c(C)c13)CCC(C)(C)O2	-	-	-	-	-
NC(=O)c1nsc(C(=O)N(Cc2ccco2)C(C(=O)NC2CCCC2)c2ccc(O)cc2)c1N (centres undefined)	-	-	-5	-	-
CCN(CC)CCNC(=O)c1cn(CC)c2ccc(S(=O)(=O)N3CCOCC3)cc2c1=O	-	-	-	-	-
CC(=O)C1=C(S(=O)(=O)c2ccc(C)cc2)CS(=O)(=O)C1	-	-	-7	-	-
CCOC(=O)c1cc(C)[nH]c(=O)c1C#N	-	-	-	-	10
CCOc1ccc(OCc2ccc(C(=O)N3CCCCC3)o2)cc1	-	-	-	-	10
CCc1nc2c(c(SC)nn2-c2ccccc2)c(N)c1C(=O)OC	-	-	-	-	-
COc1cc(C(=O)N(CCc2ccccc2)C2=CC3CCC(C2)N3C)cc(OC)c1OC (centres undefined)	-	-	-7	-	-
CCCc1nnc(NC(=O)CCC(=O)N2CCN(Cc3cc(F)ccc3OC)CC2)s1	-	-	-	-	-
CC(C)(C)c1cc(Cl)ccc1OCCn1ccnc1	63	-	-	-	42
O=C(NNC1=C(C(=O)C(F)(F)F)CCC1)c1cccc(O)c1	-	-	-	-	-
Cc1cc(C)c(OCCCNCc2ccccc2)c(Br)c1	-	-	-	-	-
SMILES	TRPC4 act	TRPC6 inh	TRPC4 block	TRPC6 act	TRPC4 PAM
CCOc1cc(CNCc2cccs2)ccc1OCC(=O)NC(C)(C)C	-	-	-6	-	-
COc1ccc(CC(=O)NCC(c2ccc(OC)cc2)N(C)C)cc1 (centres undefined)	216	-	-	-	-
COc1ccc(N(C)S(=O)(=O)c2cccc(C(=O)N3CCN(S(=O)(=O)c4ccc(C)cc4)CC3)c2)cc1	-	-8.27	-	12	-
COc1cccc(NC(=O)c2ccc(NCCCN3CC(C)CC(C)C3)c([N+](=O)[O-])c2)c1 (centres undefined)	-	-	-	-	14
CCCNC(=O)c1nnsc1S(=O)c1ccc(Cl)cc1 (centres undefined)	-	-	-6	-	-
COc1cc(C(=O)c2ccccc2)c(OC)cc1C(=O)Nc1ccc(O)cc1	-	-	-	-	-
CN(CC(=O)Nc1ccccc1Cl)C(=O)Cn1cc(C(F)(F)F)cc(Cl)c1=O	-	-	-	-	-
CCOc1ccc(NC(=O)C(Cc2ccccc2)N2C(=O)c3cccc4cccc(c34)C2=O)cc1 (centres undefined)	-	-	-	-	-

Bioassay records as filed in PubChem.
